Published values of several laboratories.
Lines come from different studies, so protocols differ.
Target: Tyrosine-protein kinase Yes (YES1, Homo sapiens, UniProt P07947)

For `C[C@H]1CCN(c2nccc(-c3cnn4ncccc34)n2)C1`, the remaining binding was 94% (binding; 1 µM).
`CC(=O)N1CCC(c2ccc(C(=O)NC(=N)N)cc2C(F)(F)F)CC1` has a remaining binding of 98% (cell-free assay, competition with immobilised ligand; 1 µM).
`COc1cnc(Nc2cccc(S(N)(=O)=O)c2)nc1N1CCN(c2ccccc2)C(=O)C1` has a remaining binding of 100% (binding, competition with immobilised ligand; 1 µM).
The remaining binding of `CN(c1ccnc(CNc2nc(Nc3ccc4c(c3)CC(=O)N4)ncc2C(F)(F)F)n1)S(C)(=O)=O` is reported as 77% (cell-free assay, competition with immobilised ligand; 1 µM).
`Cc1cnc(Nc2ccc(C(=O)N3CCC(N4CCCC4)CC3)cc2)nc1-c1cc2ccccc2s1` gave a remaining binding of 43% (binding, competition with immobilised ligand; 1 µM).
`CN1CCN(c2ccc(Nc3nccc(-c4cccc([N+](=O)[O-])c4)n3)cc2C(F)(F)F)CC1` has a remaining binding of 32% (binding; 10 µM).
For `Cc1c(NC(=O)c2cc(C(N)=O)nc3cc(F)ccc23)c(C(F)(F)F)nn1Cc1ccc(C#N)cc1`, the remaining binding was 66% (cell-free assay, competition with immobilised ligand; 1 µM).
`Cc1ccc(-n2nc(C(C)(C)C)cc2NC(=O)Nc2ccc(-n3c(N)c(C(N)=O)c4nc5ccc(NCCCN)cc5nc43)cc2)cc1` has a remaining binding of 1.9% (cell-free assay, competition with immobilised ligand; 1 µM).
`Cc1cnn2ncc(-c3ccnc(N(C)C)n3)c2c1` gave a remaining binding of 100% (binding; 1 µM).
With `CCC(=N\O)/C(C)=C/c1ccc(F)cc1` the remaining binding was 87% (cell-free assay, competition with immobilised ligand; 1 µM).
`CN(C)c1ncc(F)c(-c2cnn3ncccc23)n1` gave a remaining binding of 78% (binding; 1 µM).
With `O=C(NCCCN1CCOCC1)c1ccc(Nc2ncc(Cl)c(-c3ccc(Cl)s3)n2)cc1` the remaining binding was 76% (binding, competition with immobilised ligand; 1 µM).
`O=C(Nc1c[nH]nc1C(=O)NC1CCNCC1)c1cc(F)cc(F)c1` has a remaining binding of 100% (binding, competition with immobilised ligand; 1 µM).
For `C=CC(=O)N1CCC(C(=O)NCC(=O)N2CCN(c3nc(-c4cnc(N)nc4C(F)F)nc(N4CCOCC4)n3)CC2)CC1`, the remaining binding was 97% (binding, competition with immobilised ligand; 1 µM).
`C[C@@H](c1ccc(-n2cnc3c(N)ncnc32)cc1)N1CCc2nn(C)c(Cc3ccccc3)c2C1=O` has a remaining binding of 74% (binding, competition with immobilised ligand; 0.1 µM).
`Cc1c(C(=O)O)cc(-c2ccc(C3CCNCC3)cc2)c2ccc(-c3ccc(C(F)(F)F)cc3)cc12` has a remaining binding of 100% (cell-free assay, competition with immobilised ligand; 1 µM).
`c1cnn2ncc(-c3ccnc(N4CCC45COC5)n3)c2c1` has a remaining binding of 72% (binding; 1 µM).
The remaining binding of `CC(=O)C1=C(C)N(c2cccc(C(F)(F)F)c2)C(=O)N[C@@H]1c1ccc(C#N)nc1` is reported as 81.1% (cell-free assay, competition with immobilised ligand; 1 µM).
The remaining binding of `COc1ncc2cc3ccccc3nc2c1C#N` is reported as 100% (cell-free assay, competition with immobilised ligand; 5 µM).
`COc1ccnn2ncc(-c3ccnc(N(C)C)n3)c12` gave a remaining binding of 100% (binding; 1 µM).
For `O=C(c1ccc(Nc2nccc(-c3cc4ccccc4s3)n2)cc1)N1CCC(N2CCCC2)CC1`, the remaining binding was 93% (binding, competition with immobilised ligand; 1 µM).
`F[C@@H]1CCN(c2nccc(-c3cnn4ncccc34)n2)C1` has a remaining binding of 90% (binding; 1 µM).
`COc1ccc2cc(OCC3(C(=O)O)CN(C(=O)c4ccc(F)cc4)C3)ccc2c1` gave a remaining binding of 100% (cell-free assay, competition with immobilised ligand; 1 µM).
`N[C@H]1CCN(c2nccc(-c3cnn4ncccc34)n2)C1` has a remaining binding of 91% (binding; 1 µM).
`Nc1ncc2c(n1)-c1c([nH]c3ccc(C#CC4CC4)cc13)CCCC2` has a remaining binding of 100% (binding, competition with immobilised ligand; 1 µM).
